Screening data (PubChem BioAssay)
WT yeast gro inh – growth inhibition of WT yeast, mitochondrial fusion screen; mitochondrial fusion phenotypic screen, WT strain; inhibition, % at 10 µM; 190,000 compounds, 2.1% hits; in the data active = inhibition above about 58%; tested in S. cerevisiae
Cl transport mod – modulates chloride dependent transport by human KCC2; Q9H2X9; KCC2 cells, thallium flux FluoZin-2 fluorescence; B-score of Tl+ flux slope (higher = more flux/activation; lower = inhibition) at 10 µM; 190,000 compounds, 2.2% hits;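 active = thallium flux slope and its plate-corrected score both differing from the plate sample mean at a set confidence after two filtering rounds, in either direction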;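 also: slope of fluorescence scaled to starting intensity during 10 to 20 s after thallium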
Target sequence (Q9H2X9 whole entry, looked up): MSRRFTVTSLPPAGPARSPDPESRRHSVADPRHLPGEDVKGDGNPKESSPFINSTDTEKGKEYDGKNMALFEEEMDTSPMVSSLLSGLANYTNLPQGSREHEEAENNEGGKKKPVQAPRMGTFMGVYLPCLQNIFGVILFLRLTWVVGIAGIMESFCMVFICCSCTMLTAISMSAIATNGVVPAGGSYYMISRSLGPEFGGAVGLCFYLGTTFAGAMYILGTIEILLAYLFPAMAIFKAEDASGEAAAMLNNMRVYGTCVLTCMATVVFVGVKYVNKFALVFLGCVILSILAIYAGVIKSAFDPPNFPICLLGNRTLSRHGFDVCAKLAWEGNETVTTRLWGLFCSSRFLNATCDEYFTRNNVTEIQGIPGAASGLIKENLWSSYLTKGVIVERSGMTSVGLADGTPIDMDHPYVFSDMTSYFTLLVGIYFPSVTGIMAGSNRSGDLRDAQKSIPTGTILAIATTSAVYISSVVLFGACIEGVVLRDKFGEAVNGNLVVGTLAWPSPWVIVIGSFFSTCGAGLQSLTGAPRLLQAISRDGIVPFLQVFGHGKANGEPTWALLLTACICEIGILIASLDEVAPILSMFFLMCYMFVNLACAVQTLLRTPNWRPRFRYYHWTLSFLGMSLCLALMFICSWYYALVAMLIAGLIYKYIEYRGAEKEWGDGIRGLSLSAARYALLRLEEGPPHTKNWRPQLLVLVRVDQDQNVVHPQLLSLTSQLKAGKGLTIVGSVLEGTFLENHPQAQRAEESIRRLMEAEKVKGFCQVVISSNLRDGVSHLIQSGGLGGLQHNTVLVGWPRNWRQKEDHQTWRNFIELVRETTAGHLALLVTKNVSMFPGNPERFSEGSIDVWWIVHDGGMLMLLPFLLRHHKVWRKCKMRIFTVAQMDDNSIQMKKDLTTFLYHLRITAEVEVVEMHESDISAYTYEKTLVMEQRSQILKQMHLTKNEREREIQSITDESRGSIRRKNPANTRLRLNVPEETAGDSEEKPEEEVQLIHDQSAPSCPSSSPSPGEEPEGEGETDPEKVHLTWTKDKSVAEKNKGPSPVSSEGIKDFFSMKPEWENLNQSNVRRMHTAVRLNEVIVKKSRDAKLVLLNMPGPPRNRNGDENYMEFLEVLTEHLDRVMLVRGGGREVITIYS
SKKanGAS inh – inhibitors of SKKanGAS S. pyogenes growth in kanamycin (SK-promoter or general growth effect); BacTiter-Glo, 6 h; AID 1662; 300,000 compounds, 1.3% hits; inhibition, % at 7.5 µM;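 active = mean replicate score, as percent of positive control median, at least 50; inconclusive = mean below 50 but one replicate at or above 50; inactive = mean and every replicate below 50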;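 also: strain carries kanamycin resistance gene driven by streptokinase promoter and grows in 40 µg/ml kanamycin; loss of luminescence reflects streptokinase promoter inhibition or plain growth inhibition; 0% = median of DMSO wells and 100% = positive control at its reference dose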
Ins promoter up – MIN6 insulin promoter up-regulation. MIN6 insulin promoter-GFP reporter, high-content imaging; hits give high values. z-score at 5 µM. 190,000 compounds, 0.3% hits;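 active = z-score above 3 at 5 µM with at least 500 cells counted in the well; inconclusive = wells under 500 cells, flagged as cytotoxic or low count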
Autophagy mod – alters autophagy in cells; calls only at 10 µM (by protocol); MEF GFP-LC3 puncta imaging; test concentration mostly 10 µM; 190,000 compounds, 0.98% hits;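 active = percentage of spot-positive cells more than 3 SD above its plate mean, without a fluorescence outlier flag or 80% toxicity; inconclusive = no clear call, values can overlap the other calls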;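 also: spot-positive cell cutoff set from DMSO-treated cells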
Rad51 HR inh – blocks human Rad51 in homologous recombination; Q06609; AID 1385; hRad51 DNA strand exchange, fluorescence dequenching; 200,000 compounds, 0.085% hits; inhibition, % at 10 µM;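 active = inhibition above 40% at the single screening dose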;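 also: 0% = DMSO control wells and 100% = blanks with heterologous ssDNA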
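Material: Human Rad51 nucleoprotein filaments preassembled on unlabelled ssDNA | Also added: Labelled 47-mer dsDNA for strand exchange | Dosing: Single dose, 10 µM final compound | Schedule: 30-min compound preincubation and 15-min exchange, both room temperature | Technique: Fluorescence dequenching at 485/520 nm | Measure: Percent inhibition relative to plate controls and blanks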
KCC2 secondary – KCC2 (human) modulation, secondary assay; normalised thallium flux (F/F0 slope) at 10 µM; 3,700 compounds, 15% hits; AID 1713; shares compounds with Cl transport mod; HEK293-KCC2, thallium flux, FluoZin2 fluorescence; hits give high values;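 active = thallium flux slope above the same plate's solvent-only control mean plus 3 SD; inconclusive = the two replicate wells disagree; inactive = no significant difference from solvent-only control wells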
KCC2 bumet counter – thallium flux despite bumetanide block in KCC2 cells, secondary assay 3; 3,700 compounds, 49% hits; normalized thallium flux at 10 µM; HEK293-KCC2 + bumetanide/ouabain, thallium flux FluoZin2; hits give high values; shares compounds with Cl transport mod; AID 1714;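 active = thallium entry rate above the same plate's blocked-transporter control wells by more than 3 SD; inconclusive = the two repeat wells disagree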;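 also: raw slope of fluorescence over initial fluorescence between 10 and 20 s after thallium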
KCC2 sec2 – KCC2 (human) modulation, second secondary assay | shares compounds with Cl transport mod | AID 1715 | 3,700 compounds, 23% hits | HEK293-KCC2, thallium flux FluoZin2 fluorescence; actives lie on both sides; F/F0 rise rate, 10–20 s post-thallium | normalized thallium flux at 10 µM;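 active = thallium flux slope more than 3 SD above or below the plate's solvent-only control mean, mostly below; inconclusive = the two repeat wells disagreed; inactive = no significant shift from solvent-only controls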;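 also: raw slope with 0.1% DMSO as baseline and bumetanide as block control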
HEK293 Tl flux – parental HEK flux effect, counter-screen | AID 1716 | HEK293 parental cells, thallium flux FluoZin2, ouabain; baseline-ratio fluorescence slope, 10–20 s after thallium | shares compounds with Cl transport mod | 3,700 compounds, 46% hits | thallium flux rate (normalised fluorescence) at 10 µM;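 active = thallium flux rate significantly above the same plate's solvent-only control wells, beyond their mean plus 3 SD; inconclusive = the two replicate wells gave conflicting results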
KCC2 ouabain – confirmation of human KCC2 modulators with ouabain | HEK293-KCC2, thallium flux FluoZin2 fluorescence; bidirectional: low = inhibitor, high = activator | shares compounds with Cl transport mod | raw Tl+ flux slope (below DMSO = inhibition, above = activation) at 10 µM | 3,700 compounds, 48% hits;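 active = thallium flux slope beyond 3 SD from same-plate DMSO control mean in most replicates, usually higher, sometimes lower; inconclusive = repeat tests gave conflicting results; inactive = no significant difference from controls in most replicates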;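 also: slope of initial-normalized fluorescence between seconds 10 and 20 after thallium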
HEK counter2 – acts in parental HEK cells, second KCC2 counter-screen; shares compounds with Cl transport mod; HEK293 parental, thallium flux FluoZin-2 fluorescence slope; thallium flux slope at 10 µM; 3,700 compounds, 33% hits;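 active = thallium flux slope above the same plate's solvent-control mean plus 3 SD in both duplicate wells; inconclusive = duplicate wells that disagreed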;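 also: run without ouabain in cells lacking the KCC2 cotransporter; slope of fluorescence scaled to its starting value between 10 and 20 s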
Active calls of the source: *; i = inactive; u = inconclusive; x = no result shown. In the library only some 4.2% were active in any assay of this set; here they are far more common.

SMILES	WT yeast gro inh	Cl transport mod	SKKanGAS inh	Ins promoter up	Autophagy mod	Rad51 HR inh	KCC2 secondary	KCC2 bumet counter	KCC2 sec2	HEK293 Tl flux	KCC2 ouabain	HEK counter2
O=C(CN1C(=O)NC2(CCCCCC2)C1=O)N1CCC(Cc2ccccc2)CC1	-5.7	-4.94*	0.3	x	i	0.6	0.00809	0.0249*	u	0.0119*	0.0168*	0.0105
CCN(CC)c1ccc(C(=O)OCC(=O)N(C)Cc2ccccc2)cc1	0.2	-4.12*	-5.7	-0.37	i	15.3	0.00574	0.00569	0.029	0.00573	0.0145*	0.00996
COCCOC(=O)c1[nH]c2c(c1C)C(=O)CC(c1cc(OC)ccc1OC)C2 (centres undefined)	12.1	0.322	-3.0	-0.4	i	-5.8	x	x	x	x	x	x
Cc1ccc(/C=N/n2c(-c3ccco3)n[nH]c2=S)cc1	x	15.4*	21.1	-0.13	x	5.9	0.00696	0.0279*	0.0327	0.0187*	0.0312*	0.0171*
COc1cc(C(=O)NC(=S)NC(C)C)cc(OC)c1OC	6.4	-2.31	-8.1	-0.27	i	-2.5	x	x	x	x	x	x
O=[N+]([O-])c1cc(/C=N/NC(=S)Nc2ccccc2Cl)ccc1Cl	12.5	7.76*	x	-0.19	i	1.9	0.00584	0.0149*	0.0348	0.0212*	0.0289*	0.0166*
Oc1ccc(Cc2ccc(Cl)cc2)c(O)c1	x	1.29	8.8	-0.39	x	6.3	x	x	x	x	x	x
COCCN(C(=O)CC1C(=O)NCCN1Cc1ccc(-c2ccccc2)cc1)C(C)C (centres undefined)	6.9	-0.0925	0.8	0.46	i	x	x	x	x	x	x	x
CCOC(=O)c1cnn(-c2nc(-c3ccc(F)cc3)cs2)c1C(F)(F)F	x	0.813	38.8	x	i	3.7	x	x	x	x	x	x
CCN1C(=O)C(O)(CC(=O)/C=C/C=C/c2ccccc2)c2ccccc21 (centres undefined)	3.1	-1.42	-4.3	0.07	i	x	x	x	x	x	x	x
CCc1ccc(N2CC(C(=O)Nc3cccc(S(=O)(=O)N4CCCC4)c3)CC2=O)cc1 (centres undefined)	x	x	0.4	x	x	x	x	x	x	x	x	x
CN1C(=S)SC(C)(C)C1NO (centres undefined)	6.0	-4.66*	1.9	0.99	i	x	0.00842	0.00454	0.0315	0.00752	0.0208	0.0112
COCCNC(=S)NC(=O)c1ccc(C(C)(C)C)cc1	22.4	8.36*	-12.3	x	i	-3.1	0.00975	0.0246*	0.03	u	0.0192	0.0106
Cc1ccc(Cl)cc1NC(=S)N/N=C/c1cccc2ccccc12	x	29.9*	80.1*	-0.36	x	9.6	0.00911	0.0353*	0.0326	u	0.0282*	0.0135
O=c1/c(=C/c2ccc(O)c([N+](=O)[O-])c2)sc2nc3ccccc3n12	10.9	-3.7*	x	-0.14	i	2.9	0.0058	0.00495	0.0312	0.00782	0.0174	0.0104
CC1=CN2C(=N)/C(=C/c3ccc(Sc4ccc(C)cc4)o3)C(=O)N=C2S1	77.0*	15.8*	-2.0	0.04	i	2.5	0.00684	0.0295*	u	0.0416*	0.0321*	0.0207*
O=C(O)/C(=C\c1ccc(Br)cc1)c1ccc(S(=O)(=O)N2CCCCC2)s1	3.3	-6.89*	18.6	0.55	i	1.8	0.00764	0.00675	0.0329	0.00407	0.0123*	0.0114
CN(c1ccccc1)S(=O)(=O)c1ccc(C(=O)Nc2nnc(-c3ccc(F)cc3)o2)cc1	46.0	17.6*	102.8*	-0.22	i	-1.5	0.0133*	0.0556*	0.034	u	0.0383*	0.0124
CCc1oc2ccccc2c1C(=O)c1cc(Br)c(O)c(Br)c1	85.5*	-1.6	49.7*	x	i	8.9	0.00673	0.0188*	0.0222*	0.0111*	u	u
Cc1nnc(NC(=O)c2cccc(S(=O)(=O)N3CCOCC3)c2)s1	-3.5	0.986	5.2	x	i	-4.7	x	x	x	x	x	x
CC(=O)N1c2ccc(S(=O)(=O)N3CCCC3)cc2CC1C(=O)NCc1ccc(N(C)C)cc1 (centres undefined)	x	x	-7.4	x	x	x	x	x	x	x	x	x
CCOc1ccccc1-n1nnnc1SCc1nc2ccccc2s1	7.8	x	42.5	0.69	i	x	0.0153	u	0.0244*	0.00579*	0.0134*	0.0091
O=C(NC(=S)NCC1CCCO1)c1ccc(Cl)cc1Cl (centres undefined)	3.0	9.01*	-0.2	0.23	i	x	0.00967	0.0289*	0.0292	0.0109*	u	0.00935
O=C(CN1CCCC1)N1c2ccccc2Sc2ccc(C(F)(F)F)cc21	-13.6	0.777	-4.3	x	i	-5.2	x	x	x	x	x	x
Cc1ccc(C2=CSC3=NNC4(CCCCC4)NN23)cc1	19.8	-4.39*	-2.0	-0.25	i	-1.5	0.00706	0.00577*	0.0236*	0.00837	u	0.0112
SMILES	WT yeast gro inh	Cl transport mod	SKKanGAS inh	Ins promoter up	Autophagy mod	Rad51 HR inh	KCC2 secondary	KCC2 bumet counter	KCC2 sec2	HEK293 Tl flux	KCC2 ouabain	HEK counter2
CCCc1ccc2oc(C(=O)N(C)Cc3nccs3)c(C)c2c1	x	x	1.2	x	x	x	x	x	x	x	x	x
COc1cccc(C(=O)Nc2nnc(-c3ccc(Cl)cc3)o2)c1	57.7	45.6*	88.0*	0.47	x	5.2	u	0.111*	0.0945*	0.0954*	0.101*	0.0893*
CCCCn1c(-c2cccs2)nc2nc3ccccc3nc21	2.8	x	21.0	0.26	i	-1.1	x	x	x	x	x	x
COC(=O)c1ccc(C#Cc2ccccc2)o1	x	x	10.4	-0.19	x	24.0	x	x	x	x	x	x
CN(CC(=O)Nc1cccc(F)c1)C(=O)c1cccc(S(=O)(=O)N2CC3(C)CC2CC(C)(C)C3)c1 (centres undefined)	x	x	-4.6	x	x	x	x	x	x	x	x	x
C/C(=N\NC(=S)NCCc1ccccc1)c1ccc(Cl)cc1	51.1	6.24*	-14.7	0.45	i	4.4	0.00608	0.0144*	0.0297	0.014*	0.0231	u
CC1(C)CC(NC(=O)c2cccc(S(=O)(=O)N(Cc3ccccc3)c3ccccc3)c2)CC(C)(C)N1	x	x	-4.9	x	x	x	x	x	x	x	x	x
CC1=CN2C(=N)/C(=C/c3ccc(Sc4ccc(Cl)cc4)o3)C(=O)N=C2S1	23.8	9.24*	34.8	1.83	i	-15.1	0.00993	0.0143*	0.0325	0.0129*	0.0236	0.0108
CCCCCn1c(CNC(=O)CCC)nc2ccccc21	-8.5	-4.64*	-0.3	-0.1	i	2.7	0.00602	0.00392	0.0319	0.0069	0.0181	u
Cc1cc(C)nc(Sc2nc(C)nc3c2oc2ccccc23)n1	11.5	x	5.3	0.18	i	7.3	0.018	0.00443	0.0268	0.00742	0.0158	0.0103
